# Test results: ChEMBL document CHEMBL3868627, “Radical scavenging and antibacterial activity of caffemides against gram positive, gram negative and clinical drug resistance bacteria” (Bioorg Med Chem Lett, 2016)
# pEC50: −log10 of the molar value.
# Tests used:
# Assay type in all cases: functional
# [1] = tested on: Mycolicibacterium smegmatis; experiment: Bactericidal activity against Mycobacterium smegmatis MC2 155 ATCC 700084 at 50 ug/ml measured after 6 hrs by serial dilution method relative to control
# Procedure, shortened: (§1)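 Bacteria were exposed to test compound over a range of µg/ml concentrations. Viable bacteria were counted by colony forming unit (CFU) assay at set time points (6 h and 24 h for M. smegmatis and S. aureus strains), and untreated bacteria served as the control. Percentage of population killed was calculated relative to the untreated control. Values are means ± S.D of three independent trials.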
# [2] = tested on: Staphylococcus aureus; experiment: Antibacterial activity against methicillin-resistant Staphylococcus aureus ATCC 43300 assessed as colony forming units at 10 ug/ml measured after 24 hrs by serial dilution method (reference value: 74 +/- 2 10^6CFU); procedure, shortened: as §1
# [3] = tested on: Staphylococcus aureus; experiment: Antibacterial activity against methicillin-resistant Staphylococcus aureus ATCC 43300 assessed as colony forming units at 10 ug/ml measured after 6 hrs by serial dilution method (reference value: 64.33 +/- 3.51 10^6CFU); procedure, shortened: as §1
# [4] = tested on: Staphylococcus aureus; experiment: Antibacterial activity against methicillin-resistant Staphylococcus aureus ATCC 43300 assessed as colony forming units at 50 ug/ml measured after 24 hrs by serial dilution method (reference value: 74 +/- 2 10^6CFU); procedure, shortened: as §1
# [5] = tested on: Mycolicibacterium smegmatis; experiment: Antibacterial activity against Mycobacterium smegmatis MC2 155 ATCC 700084 assessed as colony forming units at 1 ug/ml measured after 24 hrs by serial dilution method (reference value: 84 +/- 4.35 10^3CFU); procedure, shortened: as §1
# [6] = tested on: Mycolicibacterium smegmatis; experiment: Bactericidal activity against Mycobacterium smegmatis MC2 155 ATCC 700084 at >200 ug/ml measured after 6 and 24 hrs by serial dilution method relative to control; procedure, shortened: as §1
# [7] = tested on: Staphylococcus aureus; experiment: Antibacterial activity against Staphylococcus aureus ATCC 25923 assessed as colony forming units at 100 ug/ml measured after 24 hrs by serial dilution method (reference value: 77.66 +/- 5.13 10^6CFU)
# [8] = tested on: Mycolicibacterium smegmatis; experiment: Antibacterial activity against Mycobacterium smegmatis MC2 155 ATCC 700084 assessed as colony forming units at 300 ug/ml measured after 6 hrs by serial dilution method (reference value: 70 +/- 1.73 10^3CFU); procedure, shortened: as §1
# [9] = tested on: Pseudomonas aeruginosa; experiment: Antibacterial activity against Pseudomonas aeruginosa PAO1 ATCC 15692 assessed as colony forming units at 100 ug/ml measured after 1 hr by serial dilution method (reference value: 85.33 +/- 4.04 10^8CFU)
# [10] = tested on: Pseudomonas aeruginosa; experiment: Bactericidal activity against Pseudomonas aeruginosa PAO1 ATCC 15692 at >300 ug/ml measured after 1 and 3 hrs by serial dilution method relative to control
# [11] = tested on: Staphylococcus aureus; experiment: Antibacterial activity against methicillin-resistant Staphylococcus aureus ATCC 43300 assessed as colony forming units at 100 ug/ml measured after 24 hrs by serial dilution method (reference value: 74 +/- 2 10^6CFU); procedure, shortened: as §1
# [12] = tested on: Staphylococcus aureus; experiment: Antibacterial activity against methicillin-resistant Staphylococcus aureus ATCC 43300 assessed as colony forming units at 100 ug/ml measured after 6 hrs by serial dilution method (reference value: 64.33 +/- 3.51 10^6CFU); procedure, shortened: as §1
# [13] = tested on: Staphylococcus aureus; experiment: Bactericidal activity against methicillin-resistant Staphylococcus aureus ATCC 43300 at 50 ug/ml measured after 24 hrs by serial dilution method relative to control; procedure, shortened: as §1
# [14] = tested on: Mycolicibacterium smegmatis; experiment: Antibacterial activity against Mycobacterium smegmatis MC2 155 ATCC 700084 measured after 72 hrs by serial dilution method
# [15] = tested on: Mycolicibacterium smegmatis; experiment: Antibacterial activity against Mycobacterium smegmatis MC2 155 ATCC 700084 assessed as colony forming units at 50 ug/ml measured after 6 hrs by serial dilution method (reference value: 70 +/- 1.73 10^3CFU); procedure, shortened: as §1
# [16] = tested on: Pseudomonas aeruginosa; experiment: Antibacterial activity against Pseudomonas aeruginosa PAO1 ATCC 15692 assessed as colony forming units at 50 ug/ml measured after 1 hr by serial dilution method (reference value: 85.33 +/- 4.04 10^8CFU)
# [17] = tested on: Staphylococcus aureus; experiment: Antibacterial activity against Staphylococcus aureus ATCC 25923 assessed as colony forming units at 200 ug/ml measured after 6 hrs by serial dilution method (reference value: 65.66 +/- 3.51 10^6CFU)
# [18] = tested on: Staphylococcus aureus; experiment: Antibacterial activity against Staphylococcus aureus ATCC 25923 assessed as colony forming units at 300 ug/ml measured after 6 hrs by serial dilution method (reference value: 65.66 +/- 3.51 10^6CFU); procedure, shortened: as §1
# [19] = tested on: Pseudomonas aeruginosa; experiment: Antibacterial activity against Pseudomonas aeruginosa PAO1 ATCC 15692 assessed as colony forming units at 10 ug/ml measured after 3 hr by serial dilution method (reference value: 141.66 +/- 7.5 10^8CFU)
# [20] = tested on: Mycolicibacterium smegmatis; experiment: Antibacterial activity against Mycobacterium smegmatis MC2 155 ATCC 700084 assessed as colony forming units at 500 ug/ml measured after 24 hrs by serial dilution method (reference value: 84 +/- 4.35 10^3CFU); procedure, shortened: as §1
# [21] = tested on: Staphylococcus aureus; experiment: Antibacterial activity against methicillin-resistant Staphylococcus aureus ATCC 43300 measured after 24 hrs by serial dilution method
# [22] = tested on: Staphylococcus aureus; experiment: Antibacterial activity against Staphylococcus aureus ATCC 25923 assessed as colony forming units at 100 ug/ml measured after 6 hrs by serial dilution method (reference value: 65.66 +/- 3.51 10^6CFU)
# [23] = tested on: Pseudomonas aeruginosa; experiment: Antibacterial activity against Pseudomonas aeruginosa PAO1 ATCC 15692 assessed as colony forming units at 300 ug/ml measured after 3 hr by serial dilution method (reference value: 141.66 +/- 7.5 10^8CFU)
# [24] = Antioxidant activity assessed as DPPH free radical scavenging activity measured after 30 mins by spectrophotometry
# Procedure, shortened: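 DPPH radical scavenging in ethanolic solution with a final DPPH concentration of 100 µM. Absorbance read at 517 nm. Percent inhibition = (A control − A test)/A control, where the control is DPPH without sample. The inhibition-versus-concentration plot gives EC50, the concentration giving a 50% drop in absorbance. Mean ± S.D. of three independent trials.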
# [25] = tested on: Pseudomonas aeruginosa; experiment: Antibacterial activity against Pseudomonas aeruginosa PAO1 ATCC 15692 assessed as colony forming units at 200 ug/ml measured after 1 hr by serial dilution method (reference value: 85.33 +/- 4.04 10^8CFU)
# [26] = tested on: Mycolicibacterium smegmatis; experiment: Antibacterial activity against Mycobacterium smegmatis MC2 155 ATCC 700084 assessed as colony forming units at 1 ug/ml measured after 6 hrs by serial dilution method (reference value: 70 +/- 1.73 10^3CFU); procedure, shortened: as §1
# [27] = tested on: Staphylococcus aureus; experiment: Antibacterial activity against Staphylococcus aureus ATCC 25923 assessed as colony forming units at 500 ug/ml measured after 6 hrs by serial dilution method (reference value: 65.66 +/- 3.51 10^6CFU); procedure, shortened: as §1
# [28] = tested on: Pseudomonas aeruginosa; experiment: Antibacterial activity against Pseudomonas aeruginosa PAO1 ATCC 15692 assessed as colony forming units at 50 ug/ml measured after 3 hr by serial dilution method (reference value: 141.66 +/- 7.5 10^8CFU)
Structure (SMILES),Activity [1] [%],Activity [2] [×10⁶ CFU],Activity [3] [×10⁶ CFU],Activity [4] [×10⁶ CFU],Activity [5] [×10³ CFU],Activity [6] [%],Activity [7] [×10⁶ CFU],Activity [8] [×10³ CFU],Activity [9] [×10⁸ CFU],Activity [10] [%],Activity [11] [×10⁶ CFU],Activity [12] [×10⁶ CFU],Activity [13] [%],Activity [14],Activity [15] [×10³ CFU],Activity [16] [×10⁸ CFU],Activity [17] [×10⁶ CFU],Activity [18] [×10⁶ CFU],Activity [19] [×10⁸ CFU],Activity [20] [×10³ CFU],also measured
Cc1ccc(O)c(NC(=O)/C=C/c2ccc(O)c(O)c2)c1,63.8,41.33,44.66,26,62.66,100,0,0,23.33,100,15.66,20.33,64.8,Dose-dependent effect,25.33,43,4.66,0,112,0,Activity [21]: Dose-dependent effect; Activity [22]: 14 ×10⁶ CFU; Activity [23]: 0 ×10⁸ CFU; pEC50 [24]: 5.18; Activity [25]: 14 ×10⁸ CFU; Activity [26]: 65.66 ×10³ CFU; Activity [27]: 0 ×10⁶ CFU; Activity [28]: 87 ×10⁸ CFU
O=C(/C=C/c1ccc(O)c(O)c1)Nc1ccccc1Nc1ccccc1,51.9,41.66,48,28.66,54,100,11.66,0,22.33,100,11.33,24.33,61.2,Dose-dependent effect,33.66,35,0,0,91.66,0,Activity [21]: Dose-dependent effect; Activity [22]: 5 ×10⁶ CFU; Activity [23]: 0 ×10⁸ CFU; pEC50 [24]: 4.83; Activity [25]: 10.66 ×10⁸ CFU; Activity [26]: 52.33 ×10³ CFU; Activity [27]: 0 ×10⁶ CFU; Activity [28]: 53.66 ×10⁸ CFU
